Key:
[1] = AUC(0 to 12 hrs) in human at 175 mg, po administered for 8 days by LC-MS/MS analysis; assay type: ADME, organism-based; settings: in vivo, time 8 day
In short: (§1)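 Steady-state plasma sampling on cycle 1 day 8 in patients, predose and 0.25, 0.5, 0.75, 1, 2, 4 and 6 h post-dose, into lithium heparin. Plasma was stored at -80°C. Drug was quantified by validated LC-MS/MS against a stable labeled internal standard, using only values at or above LLOQ and nominal sampling times.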

[2] = Terminal elimination half life in human at 175 mg, po administered for 8 days by LC-MS/MS analysis; assay type: ADME, organism-based; settings: in vivo, time 8 day, read-out: LambdaZ (converted)
[3] = Half life in human at 100 mg, po BID administered for 8 days by LC-MS/MS analysis; assay type: ADME, organism-based; settings: in vivo, time 8 day; in short: as §1
[4] = Cmax in human at 250 mg, po administered for 8 days by LC-MS/MS analysis; assay type: ADME, organism-based; settings: in vivo, time 8 day; in short: as §1
[5] = AUC(0 to infinity) in human at 100 mg, po administered for 8 days by LC-MS/MS analysis; assay type: ADME, organism-based; settings: in vivo, time 8 day; in short: as §1
[6] = Half life in human at 100 mg, po administered for 8 days by LC-MS/MS analysis; assay type: ADME, organism-based; settings: in vivo, time 8 day; in short: as §1
[7] = target: Tyrosine-protein kinase Lck (Homo sapiens, UniProt P06239); assay: Inhibition of recombinant LCK (unknown origin) preincubated for 1 hr […] by Z-Lyte assay
In short: (§2)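 Recombinant kinase activity was measured by Z'-LYTE with ATP at each enzyme's Km. Inhibitor came from a 10 mM DMSO stock and was tested at 10 concentrations. Compound was preincubated with kinase for 1 h before ATP addition started the reaction, for about 2 h total compound-kinase exposure. IC50 is from 2–3 independent experiments.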

[8] = target: Tyrosine-protein kinase Lyn (Homo sapiens, UniProt P07948); assay: Inhibition of recombinant LYN (unknown origin) preincubated for 1 hr in presence of ATP by Z-Lyte assay; in short: as §2
[9] = AUC(0 to 24 hrs) in human at 400 mg, po administered for 8 days by LC-MS/MS analysis; assay type: ADME, organism-based; settings: in vivo, time 8 day; in short: as §1
[10] = AUC(0 to 24 hrs) in human at 100 mg, po BID administered for 8 days by LC-MS/MS analysis; assay type: ADME, organism-based; settings: in vivo, time 8 day; in short: as §1
[11] = AUC(0 to infinity) in human at 250 mg, po administered for 8 days by LC-MS/MS analysis; assay type: ADME, organism-based; settings: in vivo, time 8 day; in short: as §1
[12] = AUC(0 to 12 hrs) in human at 400 mg, po administered for 8 days by LC-MS/MS analysis; assay type: ADME, organism-based; settings: in vivo, time 8 day; in short: as §1
[13] = Cmax in human at 175 mg, po administered for 8 days by LC-MS/MS analysis; assay type: ADME, organism-based; settings: in vivo, time 8 day; in short: as §1
[14] = Terminal elimination half life in human at 400 mg, po administered for 8 days by LC-MS/MS analysis; assay type: ADME, organism-based; settings: in vivo, time 8 day, read-out: LambdaZ (converted)
[15] = Apparent oral clearance in human at 250 mg, po administered for 8 days by LC-MS/MS analysis; assay type: ADME, organism-based; settings: in vivo, time 8 day; in short: as §1
[16] = AUC(0 to 6 hrs) in human at 100 mg, po BID administered for 8 days by LC-MS/MS analysis; assay type: ADME, organism-based; settings: in vivo, time 8 day; in short: as §1
[17] = AUC(0 to infinity) in human at 175 mg, po administered for 8 days by LC-MS/MS analysis; assay type: ADME, organism-based; settings: in vivo, time 8 day; in short: as §1
[18] = Cmax in human at 400 mg, po administered for 8 days by LC-MS/MS analysis; assay type: ADME, organism-based; settings: in vivo, time 8 day; in short: as §1
[19] = Drug exposure in human administered for 6 hrs by LC-MS/MS analysis; assay type: ADME; settings: po, dose 100-400 mg
[20] = AUC(0 to 12 hrs) in human at 250 mg, po administered for 8 days by LC-MS/MS analysis; assay type: ADME, organism-based; settings: in vivo, time 8 day; in short: as §1
[21] = Terminal elimination half life in human at 100 mg, po BID administered for 8 days by LC-MS/MS analysis; assay type: ADME, organism-based; settings: in vivo, time 8 day, read-out: LambdaZ (converted)
[22] = AUC(0 to 24 hrs) in human at 250 mg, po administered for 8 days by LC-MS/MS analysis; assay type: ADME, organism-based; settings: in vivo, time 8 day; in short: as §1
[23] = target: Tyrosine-protein kinase Yes (Homo sapiens, UniProt P07947); assay: Inhibition of recombinant YES1 (unknown origin) […] by Z-Lyte assay
In short: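 Recombinant YES1 run in a Z'-LYTE assay. Compound preincubated with kinase for 1 h before ATP was added to start the reaction. IC50 derived from independent experiments run head-to-head with the comparator.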

[24] = target: Tyrosine-protein kinase Blk (Homo sapiens, UniProt P51451); assay: Inhibition of recombinant BLK (unknown origin) preincubated for 1 hr in presence of ATP by Z-Lyte assay; in short: as §2
[25] = AUC(0 to 24 hrs) in human at 100 mg, po administered for 8 days by LC-MS/MS analysis; assay type: ADME, organism-based; settings: in vivo, time 8 day; in short: as §1
[26] = target: Tyrosine-protein kinase HCK (Homo sapiens, UniProt P08631); assay: Inhibition of recombinant HCK (unknown origin) preincubated for 1 hr in presence of ATP by Z-Lyte assay; in short: as §2
[27] = Apparent volume of distribution during terminal phase in human at 250 mg, po administered for 8 days by LC-MS/MS analysis; assay type: ADME, organism-based; settings: in vivo, time 8 day, read-out: Vz/F; in short: as §1
[28] = Apparent volume of distribution during terminal phase in human at 175 mg, po administered for 8 days by LC-MS/MS analysis; assay type: ADME, organism-based; settings: in vivo, time 8 day, read-out: Vz/F; in short: as §1
[29] = AUC(0 to 6 hrs) in human at 175 mg, po administered for 8 days by LC-MS/MS analysis; assay type: ADME, organism-based; settings: in vivo, time 8 day; in short: as §1
[30] = target: Proto-oncogene tyrosine-protein kinase Src (Homo sapiens, UniProt P12931); assay: Inhibition of recombinant SRC (unknown origin) preincubated for 1 hr in presence of ATP by Z-Lyte assay
[31] = AUC(0 to 6 hrs) in human at 250 mg, po administered for 8 days by LC-MS/MS analysis; assay type: ADME, organism-based; settings: in vivo, time 8 day; in short: as §1

Sequence of Tyrosine-protein kinase Lck (P06239 whole entry): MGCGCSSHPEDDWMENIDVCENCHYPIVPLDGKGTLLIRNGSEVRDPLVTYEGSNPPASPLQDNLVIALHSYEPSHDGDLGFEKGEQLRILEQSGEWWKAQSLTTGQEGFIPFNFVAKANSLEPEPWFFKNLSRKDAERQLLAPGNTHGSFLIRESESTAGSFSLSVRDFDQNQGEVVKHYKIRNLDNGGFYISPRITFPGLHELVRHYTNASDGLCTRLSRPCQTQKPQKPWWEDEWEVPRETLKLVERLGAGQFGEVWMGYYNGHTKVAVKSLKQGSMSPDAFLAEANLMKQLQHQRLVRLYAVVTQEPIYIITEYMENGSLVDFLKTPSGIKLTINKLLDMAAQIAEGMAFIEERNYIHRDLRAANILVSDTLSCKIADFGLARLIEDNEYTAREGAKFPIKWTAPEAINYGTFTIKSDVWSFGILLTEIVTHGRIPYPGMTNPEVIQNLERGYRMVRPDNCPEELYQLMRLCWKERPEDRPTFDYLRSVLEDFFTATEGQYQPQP
Sequence of Tyrosine-protein kinase HCK (P08631 whole entry): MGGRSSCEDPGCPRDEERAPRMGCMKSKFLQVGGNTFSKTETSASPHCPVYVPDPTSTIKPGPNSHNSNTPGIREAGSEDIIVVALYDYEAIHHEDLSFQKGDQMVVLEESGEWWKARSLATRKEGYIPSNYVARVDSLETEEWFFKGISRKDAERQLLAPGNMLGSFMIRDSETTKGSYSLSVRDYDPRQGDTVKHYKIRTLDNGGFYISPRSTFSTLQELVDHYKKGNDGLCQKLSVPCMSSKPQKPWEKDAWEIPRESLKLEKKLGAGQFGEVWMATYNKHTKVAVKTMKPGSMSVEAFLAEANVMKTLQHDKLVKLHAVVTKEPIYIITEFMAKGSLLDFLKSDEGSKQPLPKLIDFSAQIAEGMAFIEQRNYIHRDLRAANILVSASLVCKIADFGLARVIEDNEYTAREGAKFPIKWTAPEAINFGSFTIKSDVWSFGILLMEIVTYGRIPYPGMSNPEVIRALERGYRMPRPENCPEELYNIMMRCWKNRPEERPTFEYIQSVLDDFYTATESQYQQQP
Sequence of Tyrosine-protein kinase Blk (P51451 whole entry): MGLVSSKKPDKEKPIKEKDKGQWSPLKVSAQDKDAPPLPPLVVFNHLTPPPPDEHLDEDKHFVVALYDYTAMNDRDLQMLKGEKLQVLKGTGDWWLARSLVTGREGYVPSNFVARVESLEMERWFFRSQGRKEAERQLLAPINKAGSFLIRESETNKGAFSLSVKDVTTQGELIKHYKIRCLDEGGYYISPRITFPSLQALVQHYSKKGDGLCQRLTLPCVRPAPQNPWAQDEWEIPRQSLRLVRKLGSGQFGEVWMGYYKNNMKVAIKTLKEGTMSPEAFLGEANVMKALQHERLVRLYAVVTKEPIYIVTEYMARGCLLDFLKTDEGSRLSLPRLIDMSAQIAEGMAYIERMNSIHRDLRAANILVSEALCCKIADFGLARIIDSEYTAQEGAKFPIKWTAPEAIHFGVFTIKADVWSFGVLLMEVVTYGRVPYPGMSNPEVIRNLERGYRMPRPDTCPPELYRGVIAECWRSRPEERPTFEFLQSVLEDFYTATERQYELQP
Sequence of Tyrosine-protein kinase Lyn (P07948 whole entry): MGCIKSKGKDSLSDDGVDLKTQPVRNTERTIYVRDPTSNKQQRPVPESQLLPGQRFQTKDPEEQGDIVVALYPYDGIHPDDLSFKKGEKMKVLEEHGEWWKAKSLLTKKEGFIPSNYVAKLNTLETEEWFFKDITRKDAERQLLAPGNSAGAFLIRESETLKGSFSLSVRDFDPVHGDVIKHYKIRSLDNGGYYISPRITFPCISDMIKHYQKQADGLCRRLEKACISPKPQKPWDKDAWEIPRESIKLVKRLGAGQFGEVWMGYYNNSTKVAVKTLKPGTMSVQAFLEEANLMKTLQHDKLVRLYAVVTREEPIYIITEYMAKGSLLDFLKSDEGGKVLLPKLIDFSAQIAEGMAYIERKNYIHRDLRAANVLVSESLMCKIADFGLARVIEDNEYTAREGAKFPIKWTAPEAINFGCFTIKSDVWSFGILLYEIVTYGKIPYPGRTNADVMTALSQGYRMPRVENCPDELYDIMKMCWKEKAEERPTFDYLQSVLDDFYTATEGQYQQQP
Sequence of Tyrosine-protein kinase Yes (P07947 whole entry): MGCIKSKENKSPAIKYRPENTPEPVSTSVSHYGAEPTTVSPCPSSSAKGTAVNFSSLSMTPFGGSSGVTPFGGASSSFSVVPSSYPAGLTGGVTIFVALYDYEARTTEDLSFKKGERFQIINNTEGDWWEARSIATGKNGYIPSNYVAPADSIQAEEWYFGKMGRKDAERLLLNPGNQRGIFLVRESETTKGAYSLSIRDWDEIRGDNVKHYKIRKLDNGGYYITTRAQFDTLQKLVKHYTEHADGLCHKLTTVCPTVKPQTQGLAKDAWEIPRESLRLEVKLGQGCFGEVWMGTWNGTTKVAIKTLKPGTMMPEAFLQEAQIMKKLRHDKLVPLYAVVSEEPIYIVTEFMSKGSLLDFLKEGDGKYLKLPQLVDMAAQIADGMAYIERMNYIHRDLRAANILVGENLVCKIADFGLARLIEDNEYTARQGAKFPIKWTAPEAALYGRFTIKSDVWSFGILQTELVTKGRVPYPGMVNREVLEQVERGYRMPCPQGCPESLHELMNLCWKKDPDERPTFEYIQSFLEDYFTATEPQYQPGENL
Sequence of Proto-oncogene tyrosine-protein kinase Src (P12931 2-536 limits assumed): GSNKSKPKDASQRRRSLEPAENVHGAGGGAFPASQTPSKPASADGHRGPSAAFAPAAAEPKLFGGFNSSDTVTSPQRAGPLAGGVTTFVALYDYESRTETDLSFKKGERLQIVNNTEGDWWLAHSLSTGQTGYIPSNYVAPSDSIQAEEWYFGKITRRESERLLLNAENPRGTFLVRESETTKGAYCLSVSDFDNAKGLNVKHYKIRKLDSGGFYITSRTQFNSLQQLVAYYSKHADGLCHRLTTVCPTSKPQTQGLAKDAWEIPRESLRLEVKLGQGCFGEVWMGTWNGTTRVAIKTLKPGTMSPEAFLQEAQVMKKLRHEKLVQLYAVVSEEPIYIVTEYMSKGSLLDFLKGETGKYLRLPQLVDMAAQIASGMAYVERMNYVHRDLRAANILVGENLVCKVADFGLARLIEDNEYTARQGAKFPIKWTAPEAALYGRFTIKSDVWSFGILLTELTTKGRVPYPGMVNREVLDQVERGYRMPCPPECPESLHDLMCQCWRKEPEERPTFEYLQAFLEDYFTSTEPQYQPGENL

Compound: CC#CC(=O)N1CCC[C@H]1c1nc(-c2ccc(C(=O)Nc3ccccn3)cc2)c2c(N)nccn12 [ACALABRUTINIB]
- AUC at 192 h [1]: 1160 ng·h/mL
- k el at 192 h [2]: 0.000194 s⁻¹
- half-life [3]: 1.13 h
- Cmax [4]: 1350 ng/mL
- AUC(0-inf) [5]: 603 ng·h/mL
- half-life [6]: 1.16 h
- IC50 [7]: > 1000 nM
- IC50 [8]: > 1000 nM
- AUC at 192 h [9]: 1870 ng·h/mL
- AUC at 192 h [10]: 1850 ng·h/mL
- AUC(0-inf) [11]: 2310 ng·h/mL
- AUC at 192 h [12]: 1850 ng·h/mL
- Cmax [13]: 805 ng/mL
- k el at 192 h [14]: 0.000161 s⁻¹
- CL/F [15]: 2170 mL/min
- AUC at 192 h [16]: 826 ng·h/mL
- AUC(0-inf) [17]: 1160 ng·h/mL
- Cmax [18]: 902 ng/mL
- Drug uptake [19]: Dose-Dependent Effect
- AUC at 192 h [20]: 2310 ng·h/mL
- k el at 192 h [21]: 0.000188 s⁻¹
- AUC at 192 h [22]: 2310 ng·h/mL
- IC50 [23]: > 1000 nM
- IC50 [24]: > 1000 nM
- AUC at 192 h [25]: 603 ng·h/mL
- IC50 [26]: > 1000 nM
- Vd/F [27]: 179 L
- Vd/F [28]: 317 L
- AUC at 192 h [29]: 1140 ng·h/mL
- IC50 [30]: > 1000 nM
- AUC at 192 h [31]: 1990 ng·h/mL
